Experimental findings from ChEMBL document CHEMBL1138187, “2-(2-Thienyl)-5,6-dihydroxy-4-carboxypyrimidines as inhibitors of the hepatitis C virus NS5B polymerase: discovery, SAR, modeling, and mutagenesis” (J Med Chem, 2006) are described below.

The source made the active and inactive calls. The rule behind the calls is not given here.

The target in series [1] is RNA-directed RNA polymerase (Hepacivirus hominis) (UniProt O39930). Kind of series: Inhibitory activity against HCV 1b BK NS5B deltaC55 RNA polymerase at 50 uM. The following applies: Hepatitis C virus subtype 1b.
Series [2] has the same target. Kind of series: Inhibition of replication of HCV 1b BK RNA in Huh7 cells at 100 uM in presence of 10% fetal calf serum. Format: functional, cell-based. As to conditions: Huh-7. Put shortly: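 Subgenomic HCV RNA replicon in Huh-7 cells, modified Bartenschlager procedure with 10% fetal calf serum; compounds first tested at a fixed 100 µM, with EC50 determined only where inhibition exceeded 50%; values averaged over at least three independent determinations.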

Series [3] has the same target. In words: Inhibitory activity against HCV 1b BK NS5B deltaC55 RNA polymerase at 200 uM. The following applies: Hepatitis C virus subtype 1b.
Series [4] has as its system O=c1ccn([C@@H]2O[C@H](COP(=O)(O)OP(=O)(O)OP(=O)(O)O)[C@@H](O)[C@H]2O)c(=O)[nH]1. Kind of series: Activity against HCV 1b BK NS5B deltaC55-R158M mutant RNA polymerase. As to conditions: Hepatitis C virus subtype 1b. Put shortly:
(§1)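 HCV 1b-BK NS5B∆C55 (residues 1-536) carrying R158M or R158K, expressed in E. coli BL21(DE3) and purified. Polymerase run on a homopolymeric template RNA with UTP as substrate; IC50 and UTP Km measured in duplicate.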

The test system is the same in series [5]. In words: Activity against HCV 1b BK NS5B deltaC55-R158K mutant RNA polymerase. As to conditions: Hepatitis C virus subtype 1b. Put shortly: as §1
Series [6] has the same test system. In words: Activity against HCV 1b BK NS5B deltaC55 RNA polymerase. The following applies: Hepatitis C virus subtype 1b. Put shortly: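 HCV genotype 1b BK-strain NS5B ΔC55 (residues 1-536) expressed in E. coli BL21(DE3) and purified; activity measured with a homopolymeric RNA template, assay run at pH 7.4 with Mg; IC50 is the mean of at least three independent determinations.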

The next series concerns Huh-7. In words: Cytotoxicity against Huh7 cells upto 100 uM. Format: functional, cell-based. The following applies: Homo sapiens.

Usually inhibition stands for how much of the control response was suppressed. In series [1], `CSc1nc(O)c(O)c(C(=O)O)n1` returned an inhibition of 55%. Besides, the inhibition result in series [2] was “inactive”.

In the case of `CS(=O)(=O)c1nc(O)c(O)c(C(=O)O)n1`, in series [2], the inhibition result was “inactive”.

On to `O=C(O)c1nc(Cc2ccccc2)nc(O)c1O`, for which the inhibition in series [1] is 24%.

As to `O=C(Nc1ccsc1-c1nc(O)c(O)c(C(=O)O)n1)OCCc1ccccc1`, the inhibition in series [2] was below 20%.

Take `O=C(O)c1nc(-c2nccs2)nc(O)c1O`: the inhibition in series [2] was below 20%.

For `O=C(O)c1nc(-c2ncc[nH]2)nc(O)c1O`, the inhibition in series [1] came to 50%.

`CCCCc1nc(O)c(O)c(C(=O)O)n1` yielded an inhibition in series [1] of 0%.

In series [3], `O=C(O)c1nc(C2CCCCC2)nc(O)c1O` registered an inhibition of 31%. For the same compound, the inhibition result in series [2] was “inactive”.

By Km is commonly meant the substrate concentration at which the rate is half of its maximum. “RNA-directed RNA polymerase (Hepacivirus hominis) (from UniProt O39930) UNDEFINED MUTATION”: the figures for the Km in series [4] and in series [5] were 15 µM and 20 µM, respectively.

With “RNA-directed RNA polymerase (Hepacivirus hominis), O39930”, the Michaelis-Menten constant (Km) in series [6] came out at 6 µM.

As for `O=C(O)c1nc(-c2cccs2)nc(O)c1O`, the inhibition result in series [2] was “inactive”.

Take `O=C(NCc1ccccc1Cl)Nc1ccsc1-c1nc(O)c(O)c(C(=O)O)n1`: the outcome with Huh-7 was inactive.

In series [1], `O=C(O)c1nc(-c2nccn2Cc2ccccc2)nc(O)c1O` registered an inhibition of 30%.
